Test results published in ChEMBL document CHEMBL1123153, “Synthesis and antitumor and antiviral properties of 5-alkyl-2'-deoxyuridines, 3',5'-cyclic monophosphates, and neutral cyclic triesters” (1986).
Converted amounts (≈) assume the structure as drawn.

Key:
Assay type in all cases: functional
[1] = test system: Raji; experiment: Cytostatic activity against proliferation of Raji/TK cells; conditions: Homo sapiens, read-out: ID50 (the source's name)
[2] = test system: Raji; experiment: Cytostatic activity against proliferation of Raji/0 cells; conditions: Homo sapiens, read-out: ID50 (the source's name)
[3] = test system: Human alphaherpesvirus 2; experiment: Antiviral activity against Herpes Simplex Virus-2(196)
[4] = test system: L1210; experiment: Cytostatic activity against proliferation of L1210/0 cells; conditions: Mus musculus, read-out: ID50 (the source's name)
Outline: (§1)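 Murine leukemia L1210 cells: parental L1210/0 and L1210/BdUrd, a thymidine-kinase-deficient mutant selected from L1210/0 by growth in the presence of 260 µg/mL 5-bromo-2'-deoxyuridine. Value is the dose inhibiting tumor cell proliferation by 50% (ID50).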

[5] = test system: Human alphaherpesvirus 1; experiment: Antiviral activity against Herpes Simplex Virus-1(F)
[6] = test system: Human alphaherpesvirus 2; experiment: Antiviral activity against Herpes Simplex Virus-2(Lyons)
[7] = test system: L1210; experiment: Cytostatic activity against proliferation of L1210/BdU cells; conditions: Mus musculus, read-out: ID50 (the source's name); outline: as §1
[8] = test system: Human alphaherpesvirus 2; experiment: Antiviral activity against Herpes Simplex Virus-2(G)
[9] = test system: Human alphaherpesvirus 1; experiment: Antiviral activity against Herpes Simplex Virus-1 (McIntyre)
[10] = test system: Human alphaherpesvirus 1; experiment: Antiviral activity against Herpes Simplex Virus-1(KOS)
[11] = test system: Vesicular stomatitis virus; experiment: Antiviral activity against vesicular stomatitis virus
[12] = test system: Vaccinia virus; experiment: Antiviral activity against vaccinia virus; conditions: Orthopoxvirus vaccinia
[13] = test system: Raji; experiment: Compound was tested for Cytostatic activity against proliferation of Raji/0 cells (human lymphoblast Raji cells line); conditions: read-out: ID50 (the source's name)
[14] = test system: L1210; experiment: Compound was tested for Cytostatic activity against proliferation of L1210/0 cells (murine leukemia L1210 cell line); conditions: Mus musculus, read-out: ID50 (the source's name); outline: as §1
[15] = test system: L1210; experiment: Compound was tested for Cytostatic activity against proliferation of L1210/BdU cells (thymidine kinase deficient L1210 cell line); conditions: Mus musculus, read-out: ID50 (the source's name); outline: as §1
[16] = test system: Raji; experiment: Compound was tested for Cytostatic activity against proliferation of Raji/TK cells (thymidine kinase deficient Raji cell line); conditions: Homo sapiens, read-out: ID50 (the source's name)

| Structure (SMILES) | IC50 [1] [µg/mL] | IC50 [2] [µg/mL] | MIC50 [3] [µg/mL] | IC50 [4] [µg/mL] | MIC50 [5] [µg/mL] | MIC50 [6] [µg/mL] | IC50 [7] [µg/mL] | MIC50 [8] [µg/mL] | MIC50 [9] [µg/mL] | MIC50 [10] [µg/mL] | MIC50 [11] [µg/mL] | MIC50 [12] [µg/mL] | IC50 [13] [µg/mL] | IC50 [14] [µg/mL] | IC50 [15] [µg/mL] | IC50 [16] [µg/mL] |
| --- | --- | --- | --- | --- | --- | --- | --- | --- | --- | --- | --- | --- | --- | --- | --- | --- |
| CCCCCCCCc1cn([C@H]2C[C@@H]3OP(=O)(O)OC[C@H]3O2)c(=O)[nH]c1=O.N | 184 | 165 | > 200 | 164 | > 200 | > 200 | 193 | > 200 | > 200 | > 200 | > 200 | 20 | – | – | – | – |
| CCc1cn([C@H]2C[C@H](O)[C@@H](CO)O2)c(=O)[nH]c1=O [EDOXUDINE] | > 500 | 2.9 (≈ 11.3 µM) | 2 (≈ 7.8 µM) | 1.6 (≈ 6.24 µM) | 2 (≈ 7.8 µM) | 0.2 (≈ 0.78 µM) | > 500 | 0.4 (≈ 1.56 µM) | 0.2 (≈ 0.78 µM) | 0.7 (≈ 2.73 µM) | > 400 | 0.7 (≈ 2.73 µM) | – | – | – | – |
| CCCCc1cn([C@H]2C[C@@H]3OP(=O)(O)OC[C@H]3O2)c(=O)[nH]c1=O.N | 165 | 82 | > 400 | 28.4 | > 400 | 300 | 33.5 | > 400 | > 400 | > 400 | > 400 | 300 | – | – | – | – |
| CC(C)c1cn([C@H]2C[C@@H]3OP(=O)(O)OC[C@H]3O2)c(=O)[nH]c1=O.N | > 500 | > 500 | > 200 | > 500 | > 200 | > 200 | > 500 | > 200 | > 200 | > 200 | > 200 | > 200 | – | – | – | – |
| CCCc1cn([C@H]2C[C@@H]3OP(=O)(O)OC[C@H]3O2)c(=O)[nH]c1=O.N | > 500 | > 500 | > 400 | > 500 | 300 | 400 | > 500 | 400 | 150 | 150 | > 400 | > 400 | – | – | – | – |
| CCCCCCc1cn([C@H]2C[C@@H]3OP(=O)(O)OC[C@H]3O2)c(=O)[nH]c1=O.N | > 500 | > 500 | > 400 | > 500 | > 400 | 300 | > 500 | > 400 | > 400 | > 400 | > 400 | > 400 | – | – | – | – |
| CCCCCCCCc1cn([C@H]2C[C@H](O)[C@@H](CO)O2)c(=O)[nH]c1=O | 140 (≈ 411 µM) | 52 (≈ 153 µM) | > 100 | 66 (≈ 194 µM) | > 100 | 100 (≈ 294 µM) | 72 (≈ 212 µM) | 100 (≈ 294 µM) | > 100 | > 100 | > 100 | 7 (≈ 20.6 µM) | – | – | – | – |
| CCCCc1cn([C@H]2C[C@H](O)[C@@H](CO)O2)c(=O)[nH]c1=O | > 500 | > 500 | > 400 | > 500 | 70 (≈ 246 µM) | 20 (≈ 70.3 µM) | > 500 | 150 (≈ 528 µM) | 20 (≈ 70.3 µM) | 20 (≈ 70.3 µM) | > 400 | 300 (≈ 1060 µM) | – | – | – | – |
| CCCCCCc1cn([C@H]2C[C@H](O)[C@@H](CO)O2)c(=O)[nH]c1=O | 173 (≈ 554 µM) | 151 (≈ 483 µM) | – | 172 (≈ 551 µM) | > 400 | 300 (≈ 960 µM) | 195 (≈ 624 µM) | 400 (≈ 1280 µM) | 300 (≈ 960 µM) | > 400 | – | 300 (≈ 960 µM) | – | – | – | – |
| CCCCCc1cn([C@H]2C[C@H](O)[C@@H](CO)O2)c(=O)[nH]c1=O | 328 (≈ 1100 µM) | 334 (≈ 1120 µM) | > 400 | 476 (≈ 1600 µM) | 10 (≈ 33.5 µM) | 70 (≈ 235 µM) | 477 (≈ 1600 µM) | 70 (≈ 235 µM) | 40 (≈ 134 µM) | 20 (≈ 67 µM) | > 400 | 300 (≈ 1010 µM) | – | – | – | – |
| O=c1[nH]c(=O)n([C@H]2C[C@H](O)[C@@H](CO)O2)cc1/C=C/Br [BRIVUDINE] | – | – | 100 (≈ 300 µM) | – | 0.02 (≈ 0.06 µM) | 1 (≈ 3 µM) | – | 1 (≈ 3 µM) | 0.02 (≈ 0.06 µM) | 0.02 (≈ 0.06 µM) | > 400 | 2 (≈ 6 µM) | – | – | – | – |
| CCc1cn([C@H]2C[C@@H]3OP(=O)(O)OC[C@H]3O2)c(=O)[nH]c1=O.N | > 500 | 60 | 150 | 55 | 70 | 7 | > 500 | 10 | 70 | 70 | > 400 | 70 | – | – | – | – |
| CC(C)c1cn([C@H]2C[C@H](O)[C@@H](CO)O2)c(=O)[nH]c1=O [EPERVUDINE] | – | – | 400 (≈ 1480 µM) | – | 2 (≈ 7.4 µM) | 100 (≈ 370 µM) | – | 40 (≈ 148 µM) | 1 (≈ 3.7 µM) | 7 (≈ 25.9 µM) | > 400 | 300 (≈ 1110 µM) | > 500 | > 500 | > 500 | > 500 |
| CCCCCc1cn([C@H]2C[C@@H]3OP(=O)(O)OC[C@H]3O2)c(=O)[nH]c1=O.N | > 500 | > 500 | > 400 | > 500 | > 400 | > 400 | > 500 | > 400 | > 400 | > 400 | > 400 | > 400 | – | – | – | – |
| CCCc1cn([C@H]2C[C@H](O)[C@@H](CO)O2)c(=O)[nH]c1=O | > 500 | > 500 | 40 (≈ 148 µM) | > 500 | 7 (≈ 25.9 µM) | 7 (≈ 25.9 µM) | > 500 | 10 (≈ 37 µM) | 2 (≈ 7.4 µM) | 2 (≈ 7.4 µM) | > 200 | 200 (≈ 740 µM) | – | – | – | – |
